Measurements from different studies.
Lines come from different studies, so protocols differ.
Target: Serine/threonine-protein kinase Chk2 (CHEK2, Homo sapiens, UniProt O96017)

| SMILES | read-out | technique | tested at | remaining binding [%] |
| --- | --- | --- | --- | --- |
| COc1cccc(CNC(=O)c2nc3scc(COCc4ccc(C(=O)O)cc4)c3c(=O)[nH]2)c1 | cell-free assay | competition with immobilised ligand | 1 µM | 92 |
| N[C@@H]1CCN(c2nccc(-c3cnn4ncccc34)n2)C1 | binding | – | 1 µM | 100 |
| O=C(NCC1CCOCC1)c1n[nH]cc1NC(=O)c1c(F)cccc1F | binding | competition with immobilised ligand | 1 µM | 97 |
| CC1CCCN1c1nccc(-c2cnn3ncccc23)n1 (stereo not drawn) | binding | – | 1 µM | 100 |
| CC(C)(O)c1cncc(-c2nc3ccc(F)cc3n2C2CC2)c1 | cell-free assay | competition with immobilised ligand | 1 µM | 100 |
| F[C@@H]1CCN(c2nccc(-c3cnn4ncccc34)n2)C1 | binding | – | 1 µM | 100 |
| C=CC(=O)N1CCC(C(=O)NCC(=O)N2CCN(c3nc(-c4cnc(N)nc4C(F)F)nc(N4CCOCC4)n3)CC2)CC1 | binding | competition with immobilised ligand | 1 µM | 88 |
| CN(C)c1nccc(-c2cnn3ncccc23)n1 | binding | – | 1 µM | 100 |
| COc1ncc2cc3ccccc3nc2c1C#N | cell-free assay | competition with immobilised ligand | 5 µM | 100 |
| O=C(c1ccc(Nc2ncc(Cl)c(-c3cc4ccccc4s3)n2)cc1)N1CCC(N2CCCC2)CC1 | binding | competition with immobilised ligand | 1 µM | 82 |
| CCN1CCN(Cc2ccc(C(=O)Nc3ccc(C)c(Oc4ccc5c(c4)CC(=O)N5)c3)cc2C(F)(F)F)CC1 | binding | competition with immobilised ligand | 1 µM | 100 |
| C[C@H]1CCN(c2nccc(-c3cnn4ncccc34)n2)C1 | binding | – | 1 µM | 94 |
| COc1cnc(Nc2cccc(S(N)(=O)=O)c2)nc1N1CCN(c2ccccc2)C(=O)C1 | binding | competition with immobilised ligand | 1 µM | 86 |
| CN(C)C(=O)Cn1cc(-c2nc(C3(c4ccc(-c5cnc(N)nc5)cc4)CC3)no2)cn1 | cell-free assay | competition with immobilised ligand | 1 µM | 100 |
| CN(CCCC(F)(F)F)c1nccc(-c2cnn3ncccc23)n1 | binding | – | 1 µM | 99 |
| O=C(c1ccc(Nc2nccc(-c3cc4ccccc4s3)n2)cc1)N1CCC(N2CCCC2)CC1 | binding | competition with immobilised ligand | 1 µM | 100 |
| CCCOc1ccc([C@@H]2[C@@H](C(=O)O)[C@H](c3ccc4c(c3)OCO4)CN2CC(=O)Nc2c(CC)cccc2CC)cc1 | cell-free assay | competition with immobilised ligand | 1 µM | 98 |
| COc1cc(C(=O)N2CCC(N3CCN(C)CC3)CC2)ccc1Nc1ncc2c(n1)N(C)c1ccccc1C(=O)N2C | binding | competition with immobilised ligand | 10 µM | 66 |
| CCS(=O)(=O)c1cc2cc(C[C@@](O)(CC(C)(C)c3ccc(F)cc3C(N)=O)C(F)(F)F)[nH]c2cn1 | cell-free assay | competition with immobilised ligand | 1 µM | 84 |
| c1cncc(-c2cccc(Nc3nccc(NC4CCCCC4)n3)c2)c1 | binding | competition with immobilised ligand | 10 µM | 97 |
| CNC(=O)Nc1ccc2c(c1)CC[C@@]21OC(=O)N(CC(=O)N(Cc2ccc(F)cc2)[C@@H](C)C(F)(F)F)C1=O | cell-free assay | competition with immobilised ligand | 1 µM | 100 |
| Cc1cnc(Nc2ccc(C(=O)N3CCC(N4CCCC4)CC3)cc2)nc1-c1cc2ccccc2s1 | binding | competition with immobilised ligand | 1 µM | 100 |
| c1cnn2ncc(-c3ccnc(N4CCC45COC5)n3)c2c1 | binding | – | 1 µM | 77 |
| CCC(=N\O)/C(C)=C/c1ccc(F)cc1 | cell-free assay | competition with immobilised ligand | 1 µM | 85 |
